{"source": "paper PMC2659327", "about": "(Nature chemical biology, 2009)", "key": {"[1]": {"assay": "solubility in 25% dimethylsulfoxide or 25% dimethylformamide", "format": "physicochemical"}, "[2]": {"test_system": "mouse pancreatic beta cells", "assay": "NAADP-mediated Ca2+ spiking in patch-clamped pancreatic beta cells", "format": "cell-based", "conditions": "pre-incubation with 125 μM in bathing solution; NAADP 50 nM via patch pipette", "how_it_was_run": "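Whole-cell patch clamp at room temperature. Borosilicate pipettes were 3–5 MΩ and the holding potential was −70 mV. Test compound was pre-incubated in the bath. Read-out was Ca2+-dependent current traces.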"}, "[3]": {"test_system": "voltage-gated Ca^2+ channels", "assay": "KCl depolarization-induced Ca2+ transient in islets", "format": "cell-based, mouse", "conditions": "100 μM compound; glucose 10 mM, diazoxide 100 μM, KCl 45 mM", "how_it_was_run": "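Pancreatic beta cells loaded with fura-PE3 acetoxymethyl ester for Ca2+ imaging. Cells were held in glucose and diazoxide, then depolarized with KCl with or without test compound in the bath. Data given as mean ± standard error of the mean and compared by one-tailed t-tests.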"}, "[4]": {"test_system": "sea urchin egg binding protein (NAADP receptor)", "assay": "[32P]NAADP radioligand displacement binding assay, sea urchin egg homogenate", "design": "species or system Lytechinus pictus"}, "[5]": {"test_system": "glucose-induced Ca^2+ increases in mouse pancreatic islets", "assay": "glucose-induced Ca2+ signaling in isolated pancreatic islets", "format": "cell-based", "conditions": "isolated mouse islet, glucose 10 mM, compound 100 μM"}, "[6]": {"test_system": "intact sea urchin eggs", "assay": "NAADP-induced Ca2+ release in intact sea urchin eggs", "format": "cell-based", "conditions": "100 μM compound in artificial seawater; NAADP microinjected"}, "[7]": {"test_system": "NAADP-mediated Ca^2+ release", "assay": "NAADP-mediated Ca2+ release bioassay in sea urchin egg homogenate", "format": "biochemical, Lytechinus pictus", "conditions": "for Ca2+ release induced by the compound itself in the bioassay: compound at 125 μM"}, "[8]": {"test_system": "mitochondrial metabolism (NAD(P)H)", "assay": "glucose-induced NAD", "format": "cell-based, mouse", "conditions": "100 μM compound", "how_it_was_run": "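Islets of Langerhans were pre-incubated 60 min at 37°C in control medium containing 3 mM glucose. NAD(P)H autofluorescence was recorded at 360 nm excitation and >470 nm emission. Changes were expressed as percent of basal values within the same islet.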"}, "[9]": {"test_system": "inositol 1,4,5-trisphosphate-mediated Ca^2+ release", "assay": "inositol 1,4,5-trisphosphate-mediated Ca2+ release in sea urchin egg homogenate", "format": "biochemical, Lytechinus pictus", "conditions": "read-out: EC50, Ca2+ release", "how_it_was_run": "(§1)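 Lytechinus pictus egg homogenate with the Ca2+ dye fluo-3 and ATP. Second messenger added and Ca2+ release followed as fluo-3 fluorescence (RFU), in a plate reader (2-4 replicates) or a fluorimeter.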"}, "[10]": {"test_system": "cyclic ADP-ribose-mediated Ca^2+ release", "assay": "cyclic ADP-ribose-mediated Ca2+ release in sea urchin egg homogenate", "format": "biochemical, Lytechinus pictus", "conditions": "read-out: EC50, Ca2+ release", "how_it_was_run": "as §1"}}, "note": "Values joined by “and” are separate entries in the source; they are usually repeats but may differ in a detail not shown here. Equal entries are not always repeated."}
{"molecule": "C=C1NN(c2nc(-c3cccc([N+](=O)[O-])c3)cs2)C(=O)/C1=N/Nc1ccc(Cl)cc1C(=O)c1ccccc1", "note": "[Nrd-7]", "values": [{"measurement": "solubility", "setting": "[1]", "result": "sparingly soluble"}]}
{"molecule": "COc1ccc(C2N[C@H](C(=O)O)Cc3c2[nH]c2ccccc32)cc1CN1CCN(c2ccccc2F)CC1", "note": "(stereo partly shown) [Ned-19]", "values": [{"measurement": "NAADP-mediated Ca2+ spiking", "setting": "[2]", "result": "blocked NAADP-mediated Ca^2+ spiking"}, {"measurement": "KCl depolarization-induced Ca2+ transient", "setting": "[3]", "result": "unaltered"}, {"measurement": "dissociation from the NAADP receptor (recovery of [32P]NAADP binding)", "setting": "[4]; Ned-19 10 μM, after 5 days of incubation", "result": "only about half the bound Ned-19 dissociates"}, {"measurement": "Hill coefficient, [32P]NAADP binding competition", "setting": "[4]; commercial Ned-19", "result": "−2.3"}, {"measurement": "effect on glucose-induced Ca2+ signal", "setting": "[5]", "result": "reduced the amplitude of the oscillations and reduced the elevated plateau to the nonstimulated level"}, {"measurement": "NAADP-induced Ca2+ increase in intact sea urchin eggs", "setting": "[6]", "result": "failed to elicit a Ca^2+ increase"}, {"measurement": "Hill coefficient, inhibition of NAADP-mediated Ca2+ release", "setting": "[7]; commercial Ned-19", "result": "−0.6"}, {"measurement": "effect on NAADP concentration-response curve", "setting": "[7]; constant presence of 125 μM compound (figure legend: 100 μM)", "result": "reduced the maximum release and shifted the EC50 to the right"}, {"measurement": "glucose-induced increase in NADH and NADPH fluorescence", "setting": "[8]", "result": "still occurred"}]}
{"molecule": "CCC(=O)N1N=C(c2ccc(C3=NN(C(=O)CC)[C@H](c4cccc(OC)c4OC)C3)cc2)C[C@H]1c1cccc(OC)c1OC", "note": "[Nrd-11]", "values": [{"measurement": "solubility", "setting": "[1]", "result": "sparingly soluble"}]}
{"molecule": "nicotinic acid adenine dinucleotide phosphate [NAADP, reference compound]", "values": [{"measurement": "EC50", "setting": "[7]; read-out: EC50, Ca2+ release, sea urchin egg homogenate", "result": "0.035 µM and 0.03 to 0.05 µM"}]}
{"molecule": "N=c1c2ncn3c2ncn1[C@@H]1O[C@H](COP(=O)(O)OP(=O)(O)OC[C@H]2O[C@@H]3[C@H](O)[C@@H]2O)[C@@H](O)[C@H]1O", "note": "[cADPR, cyclic ADP-ribose]", "values": [{"measurement": "EC50", "setting": "[10]", "result": 0.3, "unit": "µM"}]}
{"molecule": "COc1ccc2[nH]c(C(=O)O)c(CCNC(=O)CO/N=C3/C=C[C@@]4(C)C(=C3)CC[C@@H]3[C@H]4CC[C@]4(C)[C@H]3CC[C@]4(C)O)c2c1", "note": "[Nrd-10]", "values": [{"measurement": "Ca2+ release induced by the compound itself in the bioassay", "setting": "[7]", "result": "induced irreversible Ca^2+ release"}]}
{"molecule": "FC(F)(F)c1cccc(N2CCN(Cn3nc(COc4ccccc4)n(-c4ccccc4)c3=S)CC2)c1", "note": "[Ned-16]", "values": [{"measurement": "Ca2+ release induced by the compound itself in the bioassay", "setting": "[7]", "result": "induced irreversible Ca^2+ release"}]}
